Reference: ChEMBL document CHEMBL1143719, “Design, synthesis, and anticonvulsant activity of some sulfamides” (Bioorg Med Chem, 2007)
The source made the active and inactive calls. The calls are words filed in the database; no cut-off is given here.

Experiments:
Mus musculus [1] = test: Neurotoxicity in Albino mouse at 300 mg/kg, ip after 0.5 hrs by RotoRod test; format: toxicity, organism-based; parameters: dose 300 mg/kg, route intraperitoneal; settings: in vivo
Summary of the method: (§1)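 RotoRod neurotoxicity screen in mice dosed ip at 30, 100 and 300 mg/kg, in vehicle of 30% PEG 400 and 10% water (0.01 mL/g). Three animals per dose, tested 0.5 and 4 h after administration. Affected animals were scored per group.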

Mus musculus [2] = test: Neurotoxicity in Albino mouse at 30 mg/kg, ip after 0.5 hrs by RotoRod test; format: toxicity, organism-based; parameters: dose 30 mg/kg, route intraperitoneal; settings: in vivo; summary of the method: as §1
Mus musculus [3] = test: Anticonvulsant activity in Albino mouse at 30 mg/kg, ip after 0.5 hrs by MES assay; format: functional, organism-based; parameters: dose 30 mg/kg
Summary of the method: (§2)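 Mice given compound ip at 30, 100 and 300 mg/kg in 30% polyethylene glycol 400 and 10% water, 0.01 mL/g body weight. Three animals per dose. Maximal electroshock (MES) or pentylenetetrazol (PTZ) seizure tests were run 0.5 and 4 h after dosing, and animals protected were counted.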

Mus musculus [4] = test: Neurotoxicity in Albino mouse at 100 mg/kg, ip after 4 hrs by RotoRod test; format: toxicity, organism-based; parameters: dose 100 mg/kg, route intraperitoneal; settings: in vivo; summary of the method: as §1
Mus musculus [5] = test: Anticonvulsant activity in Albino mouse at 30 mg/kg, ip after 4 hrs by MES assay; format: functional, organism-based; parameters: dose 30 mg/kg; summary of the method: as §2
Mus musculus [6] = test: Anticonvulsant activity in Albino mouse at 30 mg/kg, ip after 0.5 hrs by PTZ assay; format: functional, organism-based; parameters: dose 30 mg/kg; summary of the method: as §2
Mus musculus [7] = test: Neurotoxicity in Albino mouse at 100 mg/kg, ip after 0.5 hrs by RotoRod test; format: toxicity, organism-based; parameters: dose 100 mg/kg, route intraperitoneal; settings: in vivo; summary of the method: as §1
Mus musculus [8] = test: Neurotoxicity in Albino mouse at 300 mg/kg, ip after 4 hrs by RotoRod test; format: toxicity, organism-based; parameters: dose 300 mg/kg, route intraperitoneal; settings: in vivo; summary of the method: as §1
Mus musculus [9] = test: Neurotoxicity in Albino mouse at 30 mg/kg, ip after 4 hrs by RotoRod test; format: toxicity, organism-based; parameters: dose 30 mg/kg, route intraperitoneal; settings: in vivo; summary of the method: as §1
Mus musculus [10] = test: Anticonvulsant activity in Albino mouse at 100 mg/kg, ip after 4 hrs by MES assay; format: functional, organism-based; parameters: dose 100 mg/kg; summary of the method: as §2
Mus musculus [11] = test: Anticonvulsant activity in Albino mouse at 30 mg/kg, ip after 4 hrs by PTZ assay; format: functional, organism-based; parameters: dose 30 mg/kg; summary of the method: as §2
Mus musculus [12] = test: Anticonvulsant activity in Albino mouse at 100 mg/kg, ip after 4 hrs by PTZ assay; format: functional, organism-based; parameters: dose 100 mg/kg; summary of the method: as §2
Mus musculus [13] = test: Anticonvulsant activity in Albino mouse at 300 mg/kg, ip after 4 hrs by MES assay; format: functional, organism-based; parameters: dose 300 mg/kg; summary of the method: as §2
Mus musculus [14] = test: Anticonvulsant activity in Albino mouse at 300 mg/kg, ip after 0.5 hrs by PTZ assay; format: functional, organism-based; parameters: dose 300 mg/kg; summary of the method: as §2
Mus musculus [15] = test: Anticonvulsant activity in Albino mouse at 300 mg/kg, ip after 4 hrs by PTZ assay; format: functional, organism-based; parameters: dose 300 mg/kg; summary of the method: as §2
Mus musculus [16] = test: Anticonvulsant activity in Albino mouse at 100 mg/kg, ip after 0.5 hrs by MES assay; format: functional, organism-based; parameters: dose 100 mg/kg; summary of the method: as §2
Mus musculus [17] = test: Anticonvulsant activity in Albino mouse at 300 mg/kg, ip after 0.5 hrs by MES assay; format: functional, organism-based; parameters: dose 300 mg/kg; summary of the method: as §2
Mus musculus [18] = test: Anticonvulsant activity in Albino mouse at 100 mg/kg, ip after 0.5 hrs by PTZ assay; format: functional, organism-based; parameters: dose 100 mg/kg; summary of the method: as §2

Row | Structure (SMILES) | Activity (Mus musculus [1]) | Activity (Mus musculus [2]) | Activity (Mus musculus [3]) | Activity (Mus musculus [4]) | Activity (Mus musculus [5]) | Activity (Mus musculus [6]) | Activity (Mus musculus [7]) | Activity (Mus musculus [8]) | Activity (Mus musculus [9]) | Activity (Mus musculus [10]) | Activity (Mus musculus [11]) | Activity (Mus musculus [12]) | Activity (Mus musculus [13]) | Activity (Mus musculus [14]) | Activity (Mus musculus [15]) | Activity (Mus musculus [16]) | Activity (Mus musculus [17]) | Activity (Mus musculus [18])
1 | CCCCN(CCCC)S(N)(=O)=O | Toxic | Non-toxic | inactive | Non-toxic | inactive | inactive | Non-toxic | Toxic | Non-toxic | inactive | inactive | inactive | – | – | – | – | – | –
2 | CCCNS(=O)(=O)NCCC | – | Non-toxic | inactive | Non-toxic | inactive | inactive | Non-toxic | Non-toxic | Non-toxic | inactive | – | inactive | inactive | Active | inactive | inactive | Active | –
3 | CCCN(CCC)S(=O)(=O)NC(=O)OC(C)(C)C | Non-toxic | Non-toxic | inactive | Non-toxic | inactive | inactive | Non-toxic | Non-toxic | Non-toxic | inactive | inactive | inactive | inactive | inactive | inactive | inactive | – | inactive
4 | O=S(=O)(N1CCOCC1)N1CCOCC1 | – | Non-toxic | inactive | Non-toxic | inactive | inactive | Non-toxic | – | Non-toxic | inactive | inactive | inactive | – | – | – | inactive | – | inactive
5 | CCCCNS(=O)(=O)NC(=O)OC(C)(C)C | Non-toxic | Non-toxic | – | Non-toxic | inactive | inactive | Non-toxic | Non-toxic | Non-toxic | – | inactive | inactive | – | inactive | inactive | Active | Active | inactive
6 | CCCCNS(N)(=O)=O | Toxic | Non-toxic | inactive | Non-toxic | – | inactive | – | – | Non-toxic | – | inactive | inactive | – | – | – | inactive | – | inactive
7 | CCCN(CCC)S(N)(=O)=O | – | Toxic | inactive | Toxic | inactive | inactive | Toxic | – | Toxic | – | inactive | – | – | – | – | – | – | –
8 | CCCCN(CCCC)S(=O)(=O)NC(=O)OC(C)(C)C | Non-toxic | Non-toxic | inactive | Non-toxic | – | inactive | Non-toxic | Non-toxic | Non-toxic | inactive | inactive | inactive | – | inactive | inactive | – | – | inactive
